Source: ChEMBL document CHEMBL1806443, “Novel imidazo[4,5-b]pyridine and triaza-benzo[c]fluorene derivatives: synthesis, antiproliferative activity and DNA binding studies” (Eur J Med Chem, 2011)
pIC50: −log10 of the molar value.

Legend:
SK-BR-3 [1] = assay: Cell cycle arrest in human SKBR3 cells assessed as accumulation at S phase at 5 uM after 48 hrs by propidium iodide staining based flow cytometeric analysis (reference value: 40.6 +/- 4.9%); assay type: functional
SK-BR-3 [2] = assay: Cell cycle arrest in human SKBR3 cells assessed as accumulation at S phase at 50 uM after 24 hrs by propidium iodide staining based flow cytometeric analysis (reference value: 39.9 +/- 1.5%); assay type: functional
SK-BR-3 [3] = assay: Cell cycle arrest in human SKBR3 cells assessed as accumulation at S phase at 10 uM after 24 hrs by propidium iodide staining based flow cytometeric analysis (reference value: 39.9 +/- 1.5%); assay type: functional
SK-BR-3 [4] = assay: Cell cycle arrest in human SKBR3 cells assessed as accumulation at S phase at 5 uM after 24 hrs by propidium iodide staining based flow cytometeric analysis (reference value: 39.9 +/- 1.5%); assay type: functional
SK-BR-3 [5] = assay: Cell cycle arrest in human SKBR3 cells assessed as accumulation at G1 phase at 50 uM after 48 hrs by propidium iodide staining based flow cytometeric analysis (reference value: 24.7 +/- 1.9%); assay type: functional
SK-BR-3 [6] = assay: Cell cycle arrest in human SKBR3 cells assessed as accumulation at G1 phase at 10 uM after 48 hrs by propidium iodide staining based flow cytometeric analysis (reference value: 24.7 +/- 1.9%); assay type: functional
SK-BR-3 [7] = assay: Cell cycle arrest in human SKBR3 cells assessed as accumulation at G1 phase at 5 uM after 48 hrs by propidium iodide staining based flow cytometeric analysis (reference value: 24.7 +/- 1.9%); assay type: functional
SK-BR-3 [8] = assay: Cell cycle arrest in human SKBR3 cells assessed as accumulation at G1 phase at 50 uM after 24 hrs by propidium iodide staining based flow cytometeric analysis (reference value: 39.5 +/- 1.1%); assay type: functional
SK-BR-3 [9] = assay: Cell cycle arrest in human SKBR3 cells assessed as accumulation at G1 phase at 10 uM after 24 hrs by propidium iodide staining based flow cytometeric analysis (reference value: 39.5 +/- 1.1%); assay type: functional
SK-BR-3 [10] = assay: Cell cycle arrest in human SKBR3 cells assessed as accumulation at G1 phase at 5 uM after 24 hrs by propidium iodide staining based flow cytometeric analysis (reference value: 39.5 +/- 1.1%); assay type: functional
SK-BR-3 [11] = assay: Cell cycle arrest in human SKBR3 cells assessed as accumulation at subG1 phase at 50 uM after 48 hrs by propidium iodide staining based flow cytometeric analysis (reference value: 2.1 +/- 0.2%); assay type: functional
SK-BR-3 [12] = assay: Cell cycle arrest in human SKBR3 cells assessed as accumulation at subG1 phase at 10 uM after 48 hrs by propidium iodide staining based flow cytometeric analysis (reference value: 2.1 +/- 0.2%); assay type: functional
SK-BR-3 [13] = assay: Cell cycle arrest in human SKBR3 cells assessed as accumulation at subG1 phase at 5 uM after 48 hrs by propidium iodide staining based flow cytometeric analysis (reference value: 2.1 +/- 0.2%); assay type: functional
SK-BR-3 [14] = assay: Cell cycle arrest in human SKBR3 cells assessed as accumulation at subG1 phase at 50 uM after 24 hrs by propidium iodide staining based flow cytometeric analysis (reference value: 39 +/- 1.1%); assay type: functional
SK-BR-3 [15] = assay: Cell cycle arrest in human SKBR3 cells assessed as accumulation at subG1 phase at 10 uM after 24 hrs by propidium iodide staining based flow cytometeric analysis (reference value: 39 +/- 1.1%); assay type: functional
SK-BR-3 [16] = assay: Cell cycle arrest in human SKBR3 cells assessed as accumulation at subG1 phase at 5 uM after 24 hrs by propidium iodide staining based flow cytometeric analysis (reference value: 39 +/- 1.1%); assay type: functional
WI-38 = assay: Antiproliferative activity against human WI38 cells after 72 hrs by MTT assay; assay type: cell-based; settings: Homo sapiens, WI-38, 72 h
How it was run: (§1)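 Monolayer cells in DMEM with 10% FBS, 2 mM L-glutamine, penicillin and streptomycin at 37 °C, 5% CO2. Seeded at 3000-6000 cells/well by doubling time on day 0. Five 10-fold dilutions (0.01–100 µM) were added and incubated 72 h. MTT read-out, converted to percentage growth. IC50 by linear regression between bracketing concentrations. Quadruplicate points, three independent experiments, ANOVA/Tukey p<0.05.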

MIA PaCa-2 = assay: Antiproliferative activity against human MIAPaCa2 cells after 72 hrs by MTT assay; assay type: functional, cell-based; settings: Homo sapiens, MIA PaCa-2, 72 h; how it was run: as §1
SW-620 = assay: Antiproliferative activity against human SW620 cells after 72 hrs by MTT assay; assay type: functional, cell-based; settings: Homo sapiens, SW-620, 72 h; how it was run: as §1
HEp-2 = assay: Antiproliferative activity against human Hep2 cells after 72 hrs by MTT assay; assay type: functional, cell-based; settings: Homo sapiens, HEp-2, 72 h; how it was run: as §1
SK-BR-3 [17] = assay: Antiproliferative activity against human SKBR3 cells after 72 hrs by MTT assay; assay type: functional, cell-based; settings: Homo sapiens, SK-BR-3, 72 h; how it was run: as §1
MCF7 = assay: Antiproliferative activity against human MCF7 cells after 72 hrs by MTT assay; assay type: functional, cell-based; settings: Homo sapiens, MCF7, 72 h; how it was run: as §1
HeLa = assay: Antiproliferative activity against human HeLa cells after 72 hrs by MTT assay; assay type: functional, cell-based; settings: Homo sapiens, HeLa, 72 h; how it was run: as §1
SK-BR-3 [18] = assay: Cell cycle arrest in human SKBR3 cells assessed as accumulation at S phase at 10 uM after 48 hrs by propidium iodide staining based flow cytometeric analysis (reference value: 40.6 +/- 4.9%); assay type: functional
SK-BR-3 [19] = assay: Cell cycle arrest in human SKBR3 cells assessed as accumulation at S phase at 50 uM after 48 hrs by propidium iodide staining based flow cytometeric analysis (reference value: 40.6 +/- 4.9%); assay type: functional
SK-BR-3 [20] = assay: Cell cycle arrest in human SKBR3 cells assessed as accumulation at G2/M phase at 5 uM after 24 hrs by propidium iodide staining based flow cytometeric analysis (reference value: 20.6 +/- 2.1%); assay type: functional
SK-BR-3 [21] = assay: Cell cycle arrest in human SKBR3 cells assessed as accumulation at G2/M phase at 10 uM after 24 hrs by propidium iodide staining based flow cytometeric analysis (reference value: 20.6 +/- 2.1%); assay type: functional
SK-BR-3 [22] = assay: Cell cycle arrest in human SKBR3 cells assessed as accumulation at G2/M phase at 50 uM after 24 hrs by propidium iodide staining based flow cytometeric analysis (reference value: 20.6 +/- 2.1%); assay type: functional
SK-BR-3 [23] = assay: Cell cycle arrest in human SKBR3 cells assessed as accumulation at G2/M phase at 5 uM after 48 hrs by propidium iodide staining based flow cytometeric analysis (reference value: 34.7 +/- 3.3%); assay type: functional
SK-BR-3 [24] = assay: Cell cycle arrest in human SKBR3 cells assessed as accumulation at G2/M phase at 10 uM after 48 hrs by propidium iodide staining based flow cytometeric analysis (reference value: 34.7 +/- 3.3%); assay type: functional
SK-BR-3 [25] = assay: Cell cycle arrest in human SKBR3 cells assessed as accumulation at G2/M phase at 50 uM after 48 hrs by propidium iodide staining based flow cytometeric analysis (reference value: 34.7 +/- 3.3%); assay type: functional

Question: `Nc1ccc2c(ccc3nc4ncccc4n32)c1` was tested. Which Activity (SK-BR-3 [1]) did it give?
Answer: 59.8%

Question: And the Activity (SK-BR-3 [2])?
Answer: 48.1%

Question: What about the Activity (SK-BR-3 [3]) of the same compound?
Answer: 34.5%

Question: And the Activity (SK-BR-3 [4])?
Answer: 35.1%

Question: And the Activity (SK-BR-3 [5])?
Answer: 19.9%

Question: And the Activity (SK-BR-3 [6])?
Answer: 20.9%

Question: What about the Activity (SK-BR-3 [7]) of the same compound?
Answer: 24.4%

Question: And the Activity (SK-BR-3 [8])?
Answer: 33.2%

Question: And the Activity (SK-BR-3 [9])?
Answer: 39.4%

Question: And the Activity (SK-BR-3 [10])?
Answer: 47.1%

Question: What about the Activity (SK-BR-3 [11]) of the same compound?
Answer: 3.1%

Question: What about the Activity (SK-BR-3 [12]) of the same compound?
Answer: 5.5%

Question: And the Activity (SK-BR-3 [13])?
Answer: 1.9%

Question: And the Activity (SK-BR-3 [14])?
Answer: 50.2%

Question: What about the Activity (SK-BR-3 [15]) of the same compound?
Answer: 45.8%

Question: And the Activity (SK-BR-3 [16])?
Answer: 35.7%

Question: What about the pIC50 (WI-38) of the same compound?
Answer: < 4.00

Question: What about the pIC50 (MIA PaCa-2) of the same compound?
Answer: 4.32

Question: And the pIC50 (SW-620)?
Answer: 4.46

Question: What about the pIC50 (HEp-2) of the same compound?
Answer: 4.41

Question: And the pIC50 (SK-BR-3 [17])?
Answer: 5.53

Question: And the pIC50 (MCF7)?
Answer: 4.14

Question: What about the pIC50 (HeLa) of the same compound?
Answer: 4.36

Question: What about the Activity (SK-BR-3 [18]) of the same compound?
Answer: 64.2%

Question: And the Activity (SK-BR-3 [19])?
Answer: 47.6%

Question: And the Activity (SK-BR-3 [20])?
Answer: 17.7%

Question: What about the Activity (SK-BR-3 [21]) of the same compound?
Answer: 26.1%

Question: And the Activity (SK-BR-3 [22])?
Answer: 18.7%

Question: What about the Activity (SK-BR-3 [23]) of the same compound?
Answer: 15.8%

Question: What about the Activity (SK-BR-3 [24]) of the same compound?
Answer: 14.8%

Question: What about the Activity (SK-BR-3 [25]) of the same compound?
Answer: 32.5%
